Experimental data published in ChEMBL document CHEMBL4376900, “Structure-Activity Relationship of Antischistosomal Ozonide Carboxylic Acids” (J Med Chem, 2020).
≈ marks a conversion by molar mass, not a printed value.

Tests used:
[1] = Partition coefficient, logD of the compound at pH 7.4 by HPLC analysis; format: physicochemical; settings: octanol/water
[2] = Kinetic solubility in pH 6.5 phosphate buffer incubated for 30 mins by nephelometry; format: physicochemical; settings: read-out: Kinetic_solubility
Summary of the method: (§1)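 DMSO stocks (10 mg/mL) diluted into pH 6.5 phosphate buffer or 0.01 M HCl (about pH 2.0) at 1% final DMSO. After 30 min, a solubility range was determined by nephelometry.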

[3] = Kinetic solubility in pH 2.0 0.01M HCl buffer incubated for 30 mins by nephelometry; format: physicochemical; settings: read-out: Kinetic_solubility; summary of the method: as §1
[4] = Intrinsic clearance in human liver microsomes in presence of NADPH-regenerating system incubated over 60 mins; format: ADME, Microsome; settings: read-out: CLH
Summary of the method: (§2)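 Compounds incubated at 37 °C with liver microsomes at 0.4 mg/mL protein. Reaction started by adding an NADPH-regenerating system and quenched with acetonitrile containing diazepam internal standard at several time points over 60 min. No-NADPH controls were quenched at 2, 30 and 60 min.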

[5] = Intrinsic clearance in mouse liver microsomes in presence of NADPH-regenerating system incubated over 60 mins; format: ADME, Microsome; settings: read-out: CLH; summary of the method: as §2
[6] = target: Albumin (Homo sapiens, UniProt P02768); assay: Protein binding to human albumin by HPLC analysis; format: ADME; settings: isolated protein
Summary of the method: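 Binding estimated chromatographically using a gradient HPLC method derived from the Valko approach.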

[7] = system: Schistosoma mansoni; assay: Antischistosomal activity against Schistosoma mansoni infected in NMRI mouse assessed as reduction in total adult worm burden at 400 mg/kg, po administered as single dose starting on day 49 post-infection and measured at 28 days post treatment relative to control; format: functional; parameters: scale not given: the % may be the effect or the level left
[8] = system: HFF; assay: Cytotoxicity in HFF assessed as reduction in cell viability up to 50 uM incubated for 24 hrs by Alamar blue sye based assay; settings: human
Summary of the method: (§3)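 Cells maintained in D10 medium were grown to confluence, then exposed to increasing compound concentrations (0–100 μM) for 24 h. Alamar blue (10 mM) was then added for 4 h, and viability was read as fluorescence.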

[9] = system: U2OS; assay: Cytotoxicity in human U2OS assessed as reduction in cell viability up to 50 uM incubated for 24 hrs by Alamar blue sye based assay; summary of the method: as §3
[10] = system: HEK-293T; assay: Cytotoxicity in human HEK293T assessed as reduction in cell viability up to 50 uM incubated for 24 hrs by Alamar blue sye based assay; summary of the method: as §3
[11] = Cytotoxicity in human HC04 assessed as reduction in cell viability up to 50 uM incubated for 24 hrs by Alamar blue sye based assay; summary of the method: as §3
[12] = system: Schistosoma mansoni; assay: Antischistosomal activity against Schistosoma mansoni infected in mouse assessed as reduction in adult worm burden at 400 mg/kg, po administered as single dose relative to control; format: functional; parameters: scale not given: the % may be the effect or the level left
[13] = system: Schistosoma japonicum; assay: Antischistosomal activity against Schistosoma japonicum infected in mouse assessed as reduction in adult worm burden at 400 mg/kg, po administered as single dose relative to control; format: functional; parameters: scale not given: the % may be the effect or the level left
[14] = system: Schistosoma haematobium; assay: Antischistosomal activity against Schistosoma haematobium infected in mouse assessed as reduction in adult worm burden at 400 mg/kg, po administered as single dose relative to control; format: functional; parameters: scale not given: the % may be the effect or the level left
[15] = system: Schistosoma mansoni; assay: Antischistosomal activity against Schistosoma mansoni infected in mouse assessed as reduction in juvenile worm burden at 200 mg/kg, po administered as single dose relative to control; format: functional; parameters: scale not given: the % may be the effect or the level left
Summary of the method: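 Female NMRI mice, 4 weeks old, infected subcutaneously with about 100 S. mansoni cercariae. Juvenile-stage treatment was a single oral dose on day 21 post-infection in 7% v/v Tween 80 / 3% v/v ethanol (10 mL/kg). Untreated infected mice (n = 8) served as controls. Necropsy by CO2 21 days post-treatment, with worms picked, sexed and counted.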

[16] = system: Schistosoma mansoni; assay: Antischistosomal activity against Schistosoma mansoni; format: functional, organism-based
[17] = system: Schistosoma japonicum; assay: Antischistosomal activity against Schistosoma japonicum; format: functional, organism-based

Chain of Albumin (P02768 whole entry): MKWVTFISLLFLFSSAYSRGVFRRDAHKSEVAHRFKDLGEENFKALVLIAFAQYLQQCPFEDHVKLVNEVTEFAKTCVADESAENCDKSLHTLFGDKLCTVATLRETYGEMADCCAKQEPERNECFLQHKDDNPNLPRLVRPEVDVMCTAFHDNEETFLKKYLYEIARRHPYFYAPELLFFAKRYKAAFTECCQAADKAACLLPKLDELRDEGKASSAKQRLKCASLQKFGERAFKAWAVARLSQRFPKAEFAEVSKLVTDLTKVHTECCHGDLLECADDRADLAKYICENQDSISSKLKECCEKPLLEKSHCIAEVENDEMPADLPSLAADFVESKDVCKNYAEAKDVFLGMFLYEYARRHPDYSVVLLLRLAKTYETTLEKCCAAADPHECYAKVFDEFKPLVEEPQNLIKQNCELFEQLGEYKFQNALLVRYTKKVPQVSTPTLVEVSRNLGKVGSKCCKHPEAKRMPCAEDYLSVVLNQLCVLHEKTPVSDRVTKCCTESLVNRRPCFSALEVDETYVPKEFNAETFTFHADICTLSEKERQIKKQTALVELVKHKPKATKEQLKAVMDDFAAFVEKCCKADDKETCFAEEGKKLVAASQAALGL

With CC(C)(Oc1ccc([C@H]2CC[C@]3(CC2)OOC2(O3)C3CC4CC(C3)CC2C4)cc1)C(=O)O (stereo partly drawn) as the compound, how does the logD [1] read?
The logD was 3.1.

What about the solubility kinetic at 0.5 h [2] of the same compound?
The solubility kinetic at 0.5 h was < 1.6 µg/mL.

What about the solubility kinetic at 0.5 h [3] of the same compound?
The solubility kinetic at 0.5 h was 3.1 to 6.3 µg/mL (≈ 7 to 14.2 µM).

And the microsomal CLint [4]?
Its microsomal CLint is < 7 µL/min/mg.

What about the microsomal CLint [5] of the same compound?
The microsomal CLint was 7 µL/min/mg.

And the PPB [6]?
The PPB was > 99.5%.

And the Activity [7]?
Its Activity is 48%.

Which logD [1] does the source give for CS(=O)(=O)NC(=O)COc1ccc([C@H]2CC[C@]3(CC2)OOC2(O3)C3CC4CC(C3)CC2C4)cc1 (stereo partly drawn) here?
Its logD is 3.

And the solubility kinetic at 0.5 h [2]?
The solubility kinetic at 0.5 h was < 1.6 µg/mL.

And the solubility kinetic at 0.5 h [3]?
Its solubility kinetic at 0.5 h is 6.3 to 12.5 µg/mL (≈ 12.8 to 25.4 µM).

What about the microsomal CLint [4] of the same compound?
Its microsomal CLint is < 7 µL/min/mg.

What about the microsomal CLint [5] of the same compound?
Its microsomal CLint is 12 µL/min/mg.

What about the Activity [7] of the same compound?
The Activity was 53%.

With O=C(O)CCCOc1ccc([C@H]2CC[C@]3(CC2)OOC2(O3)C3CC4CC(C3)CC2C4)cc1 (stereo partly drawn) as the compound, how does the logD [1] read?
The logD was 3.6.

What about the solubility kinetic at 0.5 h [2] of the same compound?
Its solubility kinetic at 0.5 h is < 3.1 µg/mL.

What about the solubility kinetic at 0.5 h [3] of the same compound?
The solubility kinetic at 0.5 h was < 1.6 µg/mL.

What about the microsomal CLint [4] of the same compound?
The microsomal CLint was < 7 µL/min/mg.

What about the microsomal CLint [5] of the same compound?
Its microsomal CLint is 8 µL/min/mg.

What about the PPB [6] of the same compound?
The PPB was > 99.5%.

And the Activity [7]?
The Activity was 55%.

With O=C(O)COc1ccc([C@H]2CC[C@]3(CC2)OOC2(O3)C3CC4CC(C3)CC2C4)cc1C(=O)O (stereo partly drawn) as the compound, how does the logD [1] read?
The logD was 1.9.

And the solubility kinetic at 0.5 h [2]?
Its solubility kinetic at 0.5 h is < 3.1 µg/mL.

And the solubility kinetic at 0.5 h [3]?
Its solubility kinetic at 0.5 h is > 100 µg/mL.

What about the microsomal CLint [4] of the same compound?
Its microsomal CLint is < 7 µL/min/mg.

What about the microsomal CLint [5] of the same compound?
The microsomal CLint was 8 µL/min/mg.

What about the PPB [6] of the same compound?
Its PPB is 99.1%.

What about the Activity [7] of the same compound?
Its Activity is 0%.

For O=C(O)COc1ccc([C@H]2CC[C@]3(CC2)OOC2(O3)C3CC4CC2CC(C3)C4O)cc1 (stereo partly drawn), which logD [1] is on record?
Its logD is 1.7.

What about the solubility kinetic at 0.5 h [2] of the same compound?
Its solubility kinetic at 0.5 h is < 1.6 µg/mL.

What about the solubility kinetic at 0.5 h [3] of the same compound?
The solubility kinetic at 0.5 h was 25 to 50 µg/mL (≈ 58.1 to 116 µM).

And the microsomal CLint [4]?
Its microsomal CLint is < 7 µL/min/mg.

And the microsomal CLint [5]?
Its microsomal CLint is < 7 µL/min/mg.

And the PPB [6]?
Its PPB is 98.5%.

What about the Activity [7] of the same compound?
Its Activity is 14%.

Which results are given for O=C(O)c1cccc([C@H]2CC[C@]3(CC2)OOC2(O3)C3CC4CC(C3)CC2C4)c1 (stereo partly drawn)?
logD [1]: 3; solubility kinetic at 0.5 h [2]: < 1.6 µg/mL; solubility kinetic at 0.5 h [3]: < 1.6 µg/mL; microsomal CLint [4]: 12 µL/min/mg; microsomal CLint [5]: 30 µL/min/mg; PPB [6]: 98.9%; Activity [7]: 63%

Which results are given for O=C(O)CNC(=O)COc1ccc([C@H]2CC[C@]3(CC2)OOC2(O3)C3CC4CC(C3)CC2C4)cc1 (stereo partly drawn)?
logD [1]: 3; solubility kinetic at 0.5 h [2]: 12.5 to 25 µg/mL (≈ 26.5 to 53 µM); solubility kinetic at 0.5 h [3]: < 3.1 µg/mL; microsomal CLint [4]: < 7 µL/min/mg; PPB [6]: 98.5%; Activity [7]: 76%; Activity [8]: Non-Toxic; Activity [9]: Non-Toxic; Activity [10]: Non-Toxic; Activity [11]: Non-Toxic

For O=C(O)COc1c(Cl)cc([C@H]2CC[C@]3(CC2)OOC2(O3)C3CC4CC(C3)CC2C4)cc1Cl (stereo partly drawn), which logD [1] is on record?
Its logD is 3.3.

What about the solubility kinetic at 0.5 h [2] of the same compound?
Its solubility kinetic at 0.5 h is < 3.1 µg/mL.

What about the solubility kinetic at 0.5 h [3] of the same compound?
Its solubility kinetic at 0.5 h is 3.1 to 6.3 µg/mL (≈ 6.41 to 13 µM).

And the Activity [7]?
Its Activity is 32%.

Which Activity [12] does the source give for O=C(O)COc1ccc([C@H]2CC[C@]3(CC2)OOC2(O3)C3CC4CC(C3)CC2C4)cc1 (stereo partly drawn) here?
The Activity was 80%.

What about the Activity [13] of the same compound?
Its Activity is 69%.

And the Activity [14]?
Its Activity is 86%.

What about the Activity [15] of the same compound?
Its Activity is 84%.

And the IC50 [16]?
The IC50 was 44 µM.

What about the IC50 [17] of the same compound?
The IC50 was 39 µM.

And the logD [1]?
The logD was 2.9.

And the solubility kinetic at 0.5 h [2]?
Its solubility kinetic at 0.5 h is < 1.6 µg/mL.

And the solubility kinetic at 0.5 h [3]?
Its solubility kinetic at 0.5 h is 6.3 to 12.5 µg/mL (≈ 15.2 to 30.2 µM).

What does the source list for CS(=O)(=O)O.O=C(O)COc1ccc([C@H]2CC[C@]3(CC2)OOC2(O3)C3CC4CC2CC(C3)N4)cc1 (stereo partly drawn)?
logD [1]: 1.3; solubility kinetic at 0.5 h [2]: 3.1 to 6.3 µg/mL; solubility kinetic at 0.5 h [3]: < 1.6 µg/mL; microsomal CLint [4]: 35 µL/min/mg; microsomal CLint [5]: 27 µL/min/mg; Activity [7]: 29%

For CS(=O)(=O)O.O=C(O)C1CN(Cc2ccc([C@H]3CC[C@]4(CC3)OOC3(O4)C4CC5CC(C4)CC3C5)cc2)C1 (stereo partly drawn), which solubility kinetic at 0.5 h [2] is on record?
Its solubility kinetic at 0.5 h is 6.3 to 12.5 µg/mL.

What about the solubility kinetic at 0.5 h [3] of the same compound?
Its solubility kinetic at 0.5 h is < 1.6 µg/mL.

And the microsomal CLint [4]?
The microsomal CLint was 7 µL/min/mg.

What about the microsomal CLint [5] of the same compound?
The microsomal CLint was 10 µL/min/mg.

And the Activity [7]?
Its Activity is 43%.

What does the source list for O=C(O)COc1ccc([C@H]2CC[C@]3(CC2)OOC2(O3)C3CC4CC2CC(C3)C4(F)F)cc1 (stereo partly drawn)?
logD [1]: 2.9; solubility kinetic at 0.5 h [2]: < 1.6 µg/mL; solubility kinetic at 0.5 h [3]: 12.5 to 25 µg/mL (≈ 27.7 to 55.5 µM); microsomal CLint [4]: 23 µL/min/mg; microsomal CLint [5]: 130 µL/min/mg; PPB [6]: 99.4%; Activity [7]: 57%

Which Activity [7] does the source give for C[C@H]1[C@@H](O)O[C@@H]2O[C@@]3(C)CC[C@H]4[C@H](C)CC[C@@H]1[C@@]24OO3 [ARTENIMOL] here?
Its Activity is 66%.
